Shown is part of a subset that was picked to be rich in hits.
Avidin fluor: green autofluorescence of compounds with avidin beads – biophysical, 488/530 nm, flow cytometry, artefact control, profiling panel; AID 1775, 2009; fluorescence (KMESF) at 10 µM; 220,000 compounds, 0.38% hits; compound fluorescence 488/530 nm; stronger effect = higher value; in the data active = fluorescence above about 47
PKD1 kinase inh: inhibitors of human PKD1 kinase, biochemical, fluorescence polarization; AID 797, 2007; inhibition, % (concentration not given with the values); PKD1 kinase fluorescence polarization assay; 200,000 compounds, 0.056% hits
GSH fluor: compound fluorescence on glutathione beads, profiling panel, artefact control, biophysical, 488/530 nm, flow cytometry; GSH beads flow cytometry, compound fluorescence 488/530 nm; stronger effect = higher value; fluorescence (KMESF) at 10 µM; 190,000 compounds, 0.25% hits; AID 1776, 2009; in the data active = fluorescence above about 89;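 note: glutathione beads carrying GST-tagged Bcl family fusion proteins plus one bare bead set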
ABCB1 inh: ABCB1 efflux pump inhibitors, primary screen, cell-based, multiplex, flow cytometry, ABCG2 counter-screen; ATP-dependent translocase ABCB1 (Homo sapiens), P08183; CCRF-Adr cells, JC-1 efflux; inhibition, % at 6.6 µM; 190,000 compounds, 0.067% hits; AID 1326, 2008; in the data active = inhibition above about 40%;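 note: higher value means more JC-1 retained so stronger ABCB1 efflux block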
ABCG2 inh: ABCG2 efflux pump inhibitors, primary screen, multiplex with ABCB1, IgMXP3 cells, flow cytometry; JC-1 efflux; inhibition, % at 6.6 µM; 190,000 compounds, 0.1% hits;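 active = inhibition above 80%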
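Assay system – ABCG2 IgMXP3 and barcoded ABCB1 CCRF-Adr cell mix · Input – 3 million cells/mL in well · Reagent – JC-1 fluorescent substrate · Compound – single test compound dose, 6.6 µM final · Timing – 10 min exposure at 25 °C with rotation, no wash · Detection – flow cytometry of retained JC-1 fluorescence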
Lmaj promast: Leishmania major promastigote growth inhibition, primary screen; 200,000 compounds, 9% hits; inhibition, % at 10 µM; Leishmania major promastigotes, resazurin fluorescence viability;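 note: promastigotes grown with compound for 44 hours at 28 °C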
Hits are given with their value; . = inactive; / = no result shown. Cut-off read from the data, not from the text of the source, unless noted: active = inhibition above about 50%; inactive = the rest.

SMILES	Avidin fluor	PKD1 kinase inh	GSH fluor	ABCB1 inh	ABCG2 inh	Lmaj promast
CC(=O)c1ccc(NC(=O)c2cnsn2)cc1	.	.	.	.	.	.
O=C1c2cccc3cccc(c23)C(=O)N1CCN1CCN(CC(O)COCc2ccc(Cl)cc2)CC1 (centres undefined)	.	.	.	.	.	.
Cc1ccn2cc(-c3ccc(NS(=O)(=O)c4ccccc4)cc3)nc2c1	.	.	.	.	.	91.6
O=C(COC(=O)c1ccc(O)cc1)NCCCc1ccccc1	.	.	.	.	.	.
C#CCSc1nc2[nH]ncc2c(=O)[nH]1	.	.	.	.	.	53
Cc1ccccc1CSCC(=O)c1c(N)n(CC(C)C)c(=O)n(C)c1=O	.	.	.	.	.	.
CC1(C)Cc2cccc(C(=O)Nc3ccncc3)c2O1	.	/	/	/	/	/
O=C(NC1CC1)C1CCN(C2CCN(C(=O)CC3=CCCCC3)CC2)CC1	.	.	.	.	.	75
CCN(CC)c1ccc(/C=N/NC(=O)CCC(=O)NCc2ccccc2)c(O)c1	.	.	.	.	.	98
CC(C(=O)Nc1ccc(S(=O)(=O)N2CCOCC2)cc1)N1C(=O)C2CC=CCC2C1=O (centres undefined)	.	.	.	.	.	.
CN1CCN(S(=O)(=O)c2ccc(Br)c3nsnc23)CC1	.	.	.	.	.	.
COCCN1C(=O)c2ccccc2C(C(=O)Nc2ccc3c(c2)OCCO3)C1c1ccc(F)cc1 (centres undefined)	62	.	.	.	.	.
O=C(O)c1cc(NS(=O)(=O)c2ccc(N3CCCCC3)c([N+](=O)[O-])c2)cc(C(=O)O)c1	.	.	.	.	.	77
COc1ccc(CC2(C)OC(c3ccc(C)cc3)=NN2C(C)=O)cc1 (centres undefined)	.	.	.	.	.	.
CCOC(=O)CSc1nc2cc(C)ccc2cc1C#N	.	.	.	.	.	.
COc1cccc(C2CC(c3cccs3)=NN2S(C)(=O)=O)c1OC (centres undefined)	.	.	.	.	.	.
COc1cc(C(C)=O)ccc1Oc1ncnc2c1cnn2-c1cccc(Cl)c1	.	.	.	.	.	52
COc1ccc(CC(=O)N2CCN=C2SCc2ccc([N+](=O)[O-])cc2)cc1	.	.	.	.	.	76.2
C=C1c2ccccc2NC(=S)N1Cc1ccc2c(c1)OCO2	.	.	.	.	.	.
COc1ccc(-c2[nH]ncc2CNCCn2cccn2)c(F)c1	.	.	.	.	.	.
COc1ccc(NC(=O)CC2C(=O)N(Cc3ccccc3)C(=S)N2CCN2CCOCC2)cc1 (centres undefined)	.	.	.	.	.	98
Cc1cc(N/N=C/c2ccccc2)nc(NCc2ccccc2)n1	.	.	.	.	.	87.7
Cc1ccc(C2C(C#N)=C(N)N(N(C)C)C3=C2C(=O)CCC3)cc1 (centres undefined)	.	.	.	.	.	.
COC(=O)COc1cc(OCC(=O)OC)c2c(C)c(Cl)c(=O)oc2c1	.	.	.	.	.	51
Clc1cccc(COn2c(-c3ccc(Cl)cc3Cl)nc3ncccc32)c1	.	.	.	.	.	100
SMILES	Avidin fluor	PKD1 kinase inh	GSH fluor	ABCB1 inh	ABCG2 inh	Lmaj promast
CCc1ccc(NC(=O)CSc2nc3cc(C(=O)OC)ccc3c(=O)n2Cc2ccco2)cc1	.	.	.	.	.	.
c1ccc(-c2csc3ncnc(N4CCOCC4)c23)cc1	.	.	.	.	.	.
CC1=Nc2ccccc2/C1=C/c1c(N)n2c(S(=O)(=O)CC(C)C)nsc2nc1=O	.	.	.	.	.	.
COc1ccc(COc2cc(-c3cccc(OC)c3)nc3ccc(NC(=O)c4ccc(OC)cc4)cc23)cc1	.	.	.	.	.	96.8
Cc1ccc(-c2[nH]nc3c2C(c2cccnc2)C(C#N)=C(N)O3)cc1 (centres undefined)	.	.	.	.	.	71
CCN(CC)c1ncnc2c1[nH]c1ccccc12	.	.	.	.	.	60
CCc1ccccc1NC(=O)c1ccc(CN2CCC(Cc3ccccc3)CC2)cc1	.	.	.	.	.	79.6
Cc1ccccc1-c1nc(CS(=O)(=O)CC(=O)N2CCc3ccccc32)c(C)o1	.	.	.	.	.	.
NC(=S)N/N=C/c1ccc(C(F)(F)F)cc1	.	.	.	.	.	70

Compound activity from PubChem.
